Assay results from ChEMBL document CHEMBL5329223, “Newly synthesized 6-substituted piperazine/phenyl-9-cyclopentyl containing purine nucleobase analogs act as potent anticancer agents and induce apoptosis via inhibiting Src in hepatocellular carcinoma cells” (RSC Med Chem, 2023).
Activity calls are given as the source filed them. The calls are words filed in the database; no cut-off is given here.

Assays:
[1] = system: Huh-7; assay: Cytotoxicity against human Huh-7 cells assessed as cell growth inhibition incubated for 72 hrs by SRB assay; type: functional, cell-based; conditions: for IC50: Huh-7, 72 h
Outline: (§1)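 Cells seeded at 1000–3000 per well, treated after 24 h with 2.5–40 μM (40, 20, 10, 5, 2.5 μM) for 72 h, in duplicate or triplicate; DMSO negative control. Fixed with 10% TCA 1 h at 4 °C, stained with 0.4% SRB in 1% acetic acid, dye solubilized in 10 mM TBS, A515 read; OD normalized to DMSO control, IC50 from growth-inhibition curves.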

[2] = system: Mahlavu; assay: Cytotoxicity against human Mahlavu cells assessed as cell growth inhibition incubated for 72 hrs by SRB assay; type: functional, cell-based; outline: as §1
[3] = system: SNU-387; assay: Cytotoxicity against human SNU-387 cells assessed as cell growth inhibition incubated for 72 hrs by SRB assay; type: functional, cell-based; conditions: SNU-387, 72 h; outline: as §1
[4] = system: HepG2; assay: Cytotoxicity against human HepG2 cells assessed as cell growth inhibition incubated for 72 hrs by SRB assay; type: functional, cell-based; conditions: HepG2, 72 h; outline: as §1
[5] = system: SNU-398; assay: Cytotoxicity against human SNU-398 cells assessed as cell growth inhibition incubated for 72 hrs by SRB assay; type: functional, cell-based; conditions: SNU-398, 72 h; outline: as §1
[6] = system: MCF7; assay: Cytotoxicity against human MCF7 cells assessed as cell growth inhibition incubated for 72 hrs by SRB assay; type: functional, cell-based; conditions: for IC50: MCF7, 72 h; outline: as §1
[7] = system: HCT-116; assay: Cytotoxicity against human HCT-116 cells assessed as cell growth inhibition incubated for 72 hrs by SRB assay; type: functional, cell-based; conditions: for IC50: HCT-116, 72 h; outline: as §1
[8] = Cytotoxicity against human FOCUS cells assessed as cell growth inhibition incubated for 72 hrs by SRB assay; type: functional, cell-based; outline: as §1
[9] = system: SNU-475; assay: Cytotoxicity against human SNU-475 cells assessed as cell growth inhibition incubated for 72 hrs by SRB assay; type: functional, cell-based; conditions: SNU-475, 72 h; outline: as §1
[10] = system: SNU-182; assay: Cytotoxicity against human SNU-182 cells assessed as cell growth inhibition incubated for 72 hrs by SRB assay; type: functional, cell-based; conditions: for IC50: SNU-182, 72 h; outline: as §1
[11] = system: SNU-423; assay: Cytotoxicity against human SNU-423 cells assessed as cell growth inhibition incubated for 72 hrs by SRB assay; type: functional, cell-based; conditions: SNU-423, 72 h; outline: as §1
[12] = system: SNU-449; assay: Cytotoxicity against human SNU-449 cells assessed as cell growth inhibition incubated for 72 hrs by SRB assay; type: functional, cell-based; conditions: SNU-449, 72 h; outline: as §1
[13] = system: Hep 3B2; assay: Cytotoxicity against human Hep3B cells assessed as cell growth inhibition incubated for 72 hrs by SRB assay; type: functional, cell-based; outline: as §1
[14] = system: PLC; assay: Cytotoxicity against human PLC cells assessed as cell growth inhibition incubated for 72 hrs by SRB assay; type: functional, cell-based; outline: as §1
[15] = system: Huh-7; assay: Induction of cell cycle arrest in human Huh-7 cells assessed as increase in accumulation of cells at subG1 phase at 5 uM incubated for 72 hrs by PI staining based flow cytometry; type: functional
Outline: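 Huh7 and Mahlavu cells serum-starved 24 h to synchronize, then given 5 μM or DMSO in fresh growth medium for 72 h. Trypsinized, fixed in ice-cold 70% ethanol at least 3 h at −20 °C, PI-stained with a cell cycle kit, analyzed by flow cytometry for SubG1.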

[16] = system: Huh-7; assay: Upregulation of intracellular ATP level in human Huh-7 cells at 5 uM incubated for 72 hrs by Kinase Glo assay; type: functional, cell-based
Outline: (§2)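 Huh7 and Mahlavu cells grown 24 h, then treated with 5 μM for 72 h. Lysates protein-normalized by Bradford; ATP read by Kinase-Glo Plus luminescence per kit protocol. Staurosporine positive control, DMSO negative control.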

[17] = system: Mahlavu; assay: Upregulation of intracellular ATP level in human Mahlavu cells at 5 uM incubated for 72 hrs by Kinase Glo assay; type: functional, cell-based; outline: as §2
[18] = system: Huh-7; assay: Cytotoxicity against human Huh-7 cells assessed as cell growth inhibition at 0.625 to 5 uM measured upto 72 hrs by RT-CES analysis; type: functional, cell-based; conditions: dose 0.625-5 µM
Outline: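 Huh7 cells, 2000 per well, treated 24 h after seeding alongside DMSO control; cell index from impedance recorded every 30 min; plots for each concentration normalized to DMSO-treated cells.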

[19] = system: Huh-7; assay: Induction of morphological changes in human Huh-7 cells assessed as horseshoe-like condensed nuclei at 5 uM incubated for 72 hrs by Hoechst 33258 dye based microscopy; type: functional, cell-based
Outline: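 Huh7 cells on coverslips (50 000 per well) given 5 μM or DMSO 24 h after seeding for 72 h; permeabilized with ice-cold methanol 10 min, Hoechst 33258 stain 5 min in the dark, imaged by fluorescence microscopy with 40× objective.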

[20] = system: Huh-7; assay: Induction of apoptosis in human Huh-7 cells assessed as increase in PARP-1 cleavage at 5 uM incubated for 72 hrs by Western blot analysis; type: functional, cell-based
Outline: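 Huh7 cells (300 000 per dish) treated 24 h after seeding with 5 μM or DMSO for 72 h. Immunoblot for PARP-1, phospho-Src Tyr416, Src, Rb, phospho-Rb Ser807/811, Cdk2; calnexin and actin as loading controls.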

Row | SMILES | IC50 [1] [µM] | IC50 [2] [µM] | IC50 [3] [µM] | IC50 [4] [µM] | IC50 [5] [µM] | IC50 [6] [µM] | IC50 [7] [µM] | IC50 [8] [µM] | IC50 [9] [µM] | IC50 [10] [µM] | IC50 [11] [µM] | IC50 [12] [µM] | IC50 [13] [µM] | IC50 [14] [µM] | also measured
1 | O=S(=O)(c1ccc(F)cc1)N1CCN(c2ncnc3c2ncn3C2CCCC2)CC1 | 9 | 11.4 | 11.1 | 4.8 | 8 | 5.2 | 12 | 12.6 | 21.6 | 47.9 | 9.5 | 16.3 | 6.1 | 15.4 | 
2 | Brc1ccc(-c2ncnc3c2ncn3C2CCCC2)cc1 | 16 |  |  |  |  | 56.1 |  |  |  |  |  |  |  |  | inhibition [7]: inactive
3 | COc1ccc(S(=O)(=O)N2CCN(c3ncnc4c3ncn4C3CCCC3)CC2)cc1 | 7.1 | 9 | 15.8 | 2.7 | 6.9 | 8.6 | 10.4 | 10.1 | 57.5 |  | 6.8 | 20 | 71.8 | 84.6 | growth inhibition (GI) [10]: inactive
4 | COc1ccc(N2CCN(c3ncnc4c3ncn4C3CCCC3)CC2)cc1 | 1.3 | 0.6 | 38 | 0.3 | 0.3 | 1 | 5 | 2.6 | 13 | 13 | 15 | 2 | 0.3 | 9.3 | Activity [15]: Active; Activity [16]: inactive; Activity [17]: inactive; growth inhibition (GI) [18]: Active; Activity [19]: Active; Activity [20]: Active
5 | Fc1ccc(N2CCN(c3ncnc4c3ncn4C3CCCC3)CC2)cc1 | 1.5 | 7 | 26 | 0.5 | 1 | 9.1 | 1.6 | 1.5 | 7 | 41 | 16 | 3.3 | 4.3 | 6 | Activity [15]: Active; Activity [16]: inactive; Activity [17]: inactive; growth inhibition (GI) [18]: Active; Activity [19]: Active; Activity [20]: Active
6 | Clc1ccc(-c2ncnc3c2ncn3C2CCCC2)cc1 | 15.6 |  |  |  |  |  |  |  |  |  |  |  |  |  | growth inhibition (GI) [6]: inactive; growth inhibition (GI) [7]: inactive
7 | Nc1nc(Cl)nc2c1ncn2[C@H]1C[C@H](O)[C@@H](CO)O1 [CLADRIBINE] | 0.6 | < 0.1 | 7.1 | 0.4 | < 0.1 |  | < 0.1 | < 0.1 | 2.5 | 23.3 | 6.7 | 37.3 | 0.1 | 9.1 | 
8 | O=S(=O)(c1ccc(Cl)cc1)N1CCN(c2ncnc3c2ncn3C2CCCC2)CC1 | 34.4 |  |  |  |  | 10.5 | 44.8 |  |  |  |  |  |  |  | 
9 | OC[C@H]1O[C@@H](n2cnc3c2N=CNC[C@H]3O)C[C@@H]1O |  |  |  |  |  |  |  |  |  |  |  |  |  |  | growth inhibition (GI) [1]: inactive; growth inhibition (GI) [6]: inactive; growth inhibition (GI) [7]: inactive
10 | FC(F)(F)c1ccc(-c2ncnc3c2ncn3C2CCCC2)cc1 | 29.8 |  |  |  |  | 20.3 | 6 |  |  |  |  |  |  |  | 
11 | CC(C)(C)c1ccc(-c2ncnc3c2ncn3C2CCCC2)cc1 | 6.3 | 4 | 2 | 2.7 | 1.8 | 12.6 | 6.6 | 2 | 12.3 | 12.2 | 4 | 6.9 | 6.7 | 3.4 | 
12 | Clc1ccc(N2CCN(c3ncnc4c3ncn4C3CCCC3)CC2)cc1Cl | 0.04 | 0.1 | 20 | 0.02 | 0.2 | 0.16 | 0.04 | 0.5 | 2.5 | 65 | 9.9 | < 0.1 | 0.03 | 7 | 
13 | O=S(=O)(c1ccc(C(F)(F)F)cc1)N1CCN(c2ncnc3c2ncn3C2CCCC2)CC1 | 12.3 |  |  |  |  | 12.7 | 32.4 |  |  |  |  |  |  |  | 
14 | Cc1ccc(N2CCN(c3ncnc4c3ncn4C3CCCC3)CC2)cc1 | 1.4 | 4.2 | 88 | 0.9 | 1.9 | 6.4 | 1.9 | 5 | 17.7 | 61 | 17.5 | 17 | 3.1 | 20.7 | 
15 | CC(C)c1ccc(S(=O)(=O)N2CCN(c3ncnc4c3ncn4C3CCCC3)CC2)cc1 | 14.7 |  |  |  |  | 17.2 | 11.5 |  |  |  |  |  |  |  | 
16 | FC(F)(F)Oc1ccc(-c2ncnc3c2ncn3C2CCCC2)cc1 | 15.1 |  |  |  |  | 24 | 26.3 |  |  |  |  |  |  |  | 
17 | O=S(=O)(c1ccc(Br)cc1)N1CCN(c2ncnc3c2ncn3C2CCCC2)CC1 | 8 | 20.5 | 15.9 | 6.3 | 4 | 6.5 | 8.4 | 15.9 | 9 | 60.6 | 10.5 | 8.5 | 4.3 | 9.2 | 
18 | COc1ccc(-c2ncnc3c2ncn3C2CCCC2)cc1 | 10.6 |  |  |  |  | 19.5 | 39 |  |  |  |  |  |  |  | 
19 | Fc1ccc(-c2ncnc3c2ncn3C2CCCC2)cc1 | 6.7 |  |  |  |  | 15.6 | 6.1 |  |  |  |  |  |  |  | 
20 | c1ccc(-c2ncnc3c2ncn3C2CCCC2)cc1 | 12.8 |  |  |  |  | 15.7 | 13.9 |  |  |  |  |  |  |  | 
21 | CN[C@@H]1C[C@H]2O[C@@](C)([C@@H]1OC)n1c3ccccc3c3c4c(c5c6ccccc6n2c5c31)C(=O)NC4 |  |  |  |  |  |  |  |  |  |  |  |  |  |  | Activity [16]: inactive; Activity [17]: inactive
22 | Nc1nc(F)nc2c1ncn2[C@@H]1O[C@H](CO)[C@@H](O)[C@@H]1O [FLUDARABINE] | 24.4 | 14.2 | 33.8 | 17 | 0.2 |  | 8.3 | 13.7 | 41.5 | 37.2 | 32.6 | 25.1 | 27.8 | 41.7 | 
23 | Cc1ccc(S(=O)(=O)N2CCN(c3ncnc4c3ncn4C3CCCC3)CC2)cc1 | 49 |  |  |  |  | 171 | 197 |  |  |  |  |  |  |  | 
24 | O=S(=O)(c1ccccc1)N1CCN(c2ncnc3c2ncn3C2CCCC2)CC1 | 13.1 |  |  |  |  | 11.2 | 12 |  |  |  |  |  |  |  | 
25 | Cc1ccc(-c2ncnc3c2ncn3C2CCCC2)cc1 | 23.8 |  |  |  |  | 17.7 | 22.4 |  |  |  |  |  |  |  | 
